Measured values gathered from unrelated publications.
Lines come from different studies, so protocols differ.
Target: Serine/threonine-protein kinase Chk1 (CHEK1, Homo sapiens, UniProt O14757)
One construct used (O14757 1-476): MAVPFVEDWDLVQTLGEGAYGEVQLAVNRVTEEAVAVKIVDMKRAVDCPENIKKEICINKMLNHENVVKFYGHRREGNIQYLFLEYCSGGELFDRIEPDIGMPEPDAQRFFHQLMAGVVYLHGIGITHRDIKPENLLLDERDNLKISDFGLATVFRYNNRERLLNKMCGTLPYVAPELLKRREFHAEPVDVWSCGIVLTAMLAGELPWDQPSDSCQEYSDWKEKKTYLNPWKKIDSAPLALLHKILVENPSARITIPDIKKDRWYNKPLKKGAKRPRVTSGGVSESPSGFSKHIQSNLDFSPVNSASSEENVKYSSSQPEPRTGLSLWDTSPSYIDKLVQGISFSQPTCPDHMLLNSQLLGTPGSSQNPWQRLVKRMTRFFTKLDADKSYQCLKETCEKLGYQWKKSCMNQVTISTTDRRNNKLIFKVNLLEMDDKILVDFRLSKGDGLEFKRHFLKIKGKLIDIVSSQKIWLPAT

SMILES | observed | mode | method | tested at | endpoint | result
Nc1ncc(-c2nc(N3CCOCC3)nc(N3CCOCC3)n2)c(C(F)F)n1 | binding | – | competition with immobilised ligand | 10 µM | remaining binding | 67%
Cn1cc(-c2cccc(N3CCc4c(sc5c4CC(C)(C)C5)C3=O)c2CO)cc(Nc2ccncn2)c1=O | enzyme activity | inhibitor | – | 1 µM | inhibition | 1%
CC(C)(C)c1cc(C=C(C#N)C#N)cc(Br)c1O | enzyme activity | inhibitor | – | 0.5 µM | remaining activity | 100%
Cc1nn(C)cc1-c1nc2c(N3CCN(Cc4ccc(Cl)cc4)CC3)c(Cl)cnc2[nH]1 | binding | – | competition with immobilised ligand | 1 µM | remaining binding | 100%
C#Cc1n[nH]c2c(-c3cn([C@@H](C)c4ccccn4)c(=O)[nH]c3=O)cc(F)cc12 | enzyme activity | inhibitor | – | 0.1 µM | inhibition | -3.2%
COc1ncccc1-c1cnn2ccc(N3CCN(C(=O)OC(C)C)CC3)nc12 | binding | – | competition with immobilised ligand | 1 µM | remaining binding | 100%
O=c1[nH]c2ccccc2n1C1CCN(Cc2ccc(-c3[nH]c4cc5ncnc5cc4nc3-c3ccccc3)cc2)CC1 | cell-free assay | – | – | 0.5 µM | remaining signal | 107%
Cn1cc(-c2cc(F)cc(N3CCn4c(cc5c4CCCC5)C3=O)c2CO)cc(Nc2ccc(N3CCN(C4COC4)CC3)cn2)c1=O | enzyme activity | inhibitor | – | 0.1 µM | inhibition | 2%
COc1cc(Nc2ncc(F)c(Nc3ccc4c(n3)NC(=O)C(C)(C)O4)n2)cc(OC)c1OC | binding | – | competition with immobilised ligand | 10 µM | inhibition | 62%
C#Cc1n[nH]c2c(-c3cn([C@@H](C)c4ccccc4)c(=O)[nH]c3=O)cc(F)cc12 | enzyme activity | inhibitor | – | 0.1 µM | inhibition | -1.2%
Cn1cncc1[C@@](O)(COc1ccc(C#N)cc1-c1ccc(OC(F)(F)F)cc1)c1ccc(C#N)cc1 | cell-free assay | – | competition with immobilised ligand | 1 µM | remaining binding | 100%
